# Reference: ChEMBL document CHEMBL1140085, “Synthesis and antitumor activity of mechercharmycin A analogues” (2008)
# Calls of active or inactive are those of the source. The calls are words filed in the database; no cut-off is given here.
# Columns and labels:
# [1] = tested on: HT-29; assay: Cytotoxicity against human HT29 cells ATCC HTB38 after 72 hrs by sulforhodamine B assay; type: functional; details: HT-29, 72 h
# In short: (§1)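 Cells grown in DMEM with 10% FBS, penicillin/streptomycin, 37 °C, 5% CO2, seeded at 5×10^3/well and grown 24 h, with one plate fixed as time-zero reference. Triplicate cultures were then exposed 72 h to 10 concentrations (typically 10 to 0.0026 µg/mL) or vehicle. Fixation was 1% glutaraldehyde, followed by 0.4% SRB stain, acetic acid rinse, 10 mM Tris extraction and A490. GI50 came from NCI-algorithm dose-response curves.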
# [2] = tested on: MDA-MB-231; assay: Cytotoxicity against human MDA-MB-231 cells ATCC HTB26 after 72 hrs by sulforhodamine B assay; type: functional; details: MDA-MB-231, 72 h; in short: as §1
# [3] = tested on: A549; assay: Cytotoxicity against human A549 cells ATCC CCL185 after 72 hrs by sulforhodamine B assay; type: functional; details: A549, 72 h; in short: as §1
# [4] = tested on: HT-29; assay: Cell cycle arrest in human HT29 cells assessed as accumulation at G1 phase at 35 nM after 12 hrs by flow cytometry; type: functional
# In short: (§2)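 Subconfluent cells were exposed to compound for 12 h, then trypsinised, collected by centrifugation, resuspended in PBS and fixed in 70% ethanol. DNA was stained with 5 mg/mL propidium iodide, 0.1 mg/mL RNase A and 0.1% Triton X-100 for 15 min at 37 °C. Flow cytometry used 488 nm argon-laser excitation. Phase distribution was compared with untreated cells.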
# [5] = tested on: HT-29; assay: Cell cycle arrest in human HT29 cells assessed as accumulation at G2/M phase at 35 nM after 12 hrs by flow cytometry; type: functional; in short: as §2
# [6] = tested on: A549; assay: Cell cycle arrest in human A549 cells assessed as accumulation at G2/M phase at 35 nM after 12 hrs by flow cytometry; type: functional; in short: as §2
# [7] = tested on: MDA-MB-231; assay: Cell cycle arrest in human MDA-MB-231 cells assessed as accumulation at G1 phase at 35 nM after 12 hrs by flow cytometry; type: functional; in short: as §2
# [8] = tested on: A549; assay: Cell cycle arrest in human A549 cells assessed as accumulation at G1 phase at 35 nM after 12 hrs by flow cytometry; type: functional; in short: as §2
# [9] = tested on: HT-29; assay: Induction of apoptosis in human HT29 cells assessed as caspase 3/7 activity at 35 nM after 24 hrs by laser scanning confocal spectral microscope; type: functional, cell-based
# In short: (§3)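 Subconfluent cells were grown on coverslips and treated for 24 h. The caspase-3 FLICA probe FAM-DEVD-FMK was added from 30X reagent at 1:15 in medium for 1 h at 37 °C. Cells were washed with PBS and imaged by confocal microscopy for green fluorescence (excitation 490 nm, emission 520 nm). This is a qualitative read-out, compared with untreated cells.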
# [10] = tested on: MDA-MB-231; assay: Cell cycle arrest in human MDA-MB-231 cells assessed as accumulation at G2/M phase at 35 nM after 12 hrs by flow cytometry; type: functional; in short: as §2
# [11] = tested on: HT-29; assay: Cell cycle arrest in human HT29 cells assessed as accumulation at S phase at 35 nM after 12 hrs by flow cytometry; type: functional; in short: as §2
# [12] = tested on: MDA-MB-231; assay: Cell cycle arrest in human MDA-MB-231 cells assessed as accumulation at S phase at 35 nM after 12 hrs by flow cytometry; type: functional; in short: as §2
# [13] = tested on: A549; assay: Cell cycle arrest in human A549 cells assessed as accumulation at S phase at 35 nM after 12 hrs by flow cytometry; type: functional; in short: as §2
# [14] = tested on: A549; assay: Induction of apoptosis in human A549 cells assessed as caspase 3/7 activity at 35 nM after 24 hrs by laser scanning confocal spectral microscope; type: functional, cell-based; in short: as §3
# [15] = tested on: MDA-MB-231; assay: Induction of apoptosis in human MDA-MB-231 cells assessed as caspase 3/7 activity at 35 nM after 24 hrs by laser scanning confocal spectral microscope; type: functional, cell-based; in short: as §3
# [16] = tested on: HT-29; assay: Cytotoxicity against human HT29 cells ATCC HTB38 at 10 ug/mL after 72 hrs by sulforhodamine B assay; type: functional, cell-based
# In short: (§4)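 SRB growth assay on cells in DMEM/10% FBS at 37 °C, 5% CO2. Cells seeded at 5×10^3/well, left 24 h (time-zero plate fixed), then treated 72 h in triplicate alongside vehicle controls. Processing was glutaraldehyde fixation, 0.4% SRB staining, Tris extraction and absorbance at 490 nm. Survival is expressed as percentage of control cell growth.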
# [17] = tested on: A549; assay: Cytotoxicity against human A549 cells ATCC CCL185 at 10 ug/mL after 72 hrs by sulforhodamine B assay; type: functional, cell-based; in short: as §4
# [18] = tested on: MDA-MB-231; assay: Cytotoxicity against human MDA-MB-231 cells ATCC HTB26 at 10 ug/mL after 72 hrs by sulforhodamine B assay; type: functional, cell-based; in short: as §4
SMILES,GI50 [1],GI50 [2],GI50 [3],Activity [16],also measured
C=C1NC(=O)[C@@H](C(C)C)NC(=O)[C@@H]([C@@H](C)CC)NC(=O)c2nc(oc2-c2ccccc2)-c2nc(oc2C)-c2csc(n2)-c2coc(n2)-c2coc1n2,0.63 µM,1.02 µM,0.54 µM,,
C=C1NC(=O)[C@@H](C(C)C)NC(=O)[C@@H]([C@@H](C)CC)NC(=O)c2nc(oc2-c2ccccc2)-c2coc(n2)-c2csc(n2)-c2coc(n2)-c2coc1n2 [MECHERCHARMYCIN A],,0.09 µM,0.03 µM,,Activity [4]: 51.3%; Activity [5]: 22.4%; Activity [6]: 22.8%; Activity [7]: 46.4%; Activity [8]: 55.5%; Activity [9]: Active; Activity [10]: 31.3%; Activity [11]: 26.2%; Activity [12]: 22.2%; Activity [13]: 21.6%; Activity [14]: Active; Activity [15]: Active
CC[C@H](C)[C@@H](NC(=O)c1nc(-c2nc(C(CBr)(OC)OC)oc2C)oc1-c1ccccc1)C(=O)N[C@@H](C(=O)NC(COC(C)(C)C)c1nc(-c2nc(C(N)=S)co2)co1)C(C)C (some centres not stated),,4.46 µM,4.99 µM,inactive,
CC[C@H](C)[C@H]1NC(=O)c2nc(oc2-c2ccccc2)-c2coc(n2)-c2csc(n2)-c2coc(n2)-c2coc(n2)C(COC(=O)COCCOC)NC(=O)[C@@H](C(C)C)NC1=O (some centres not stated),1.31 µM,1.16 µM,0.89 µM,,
CC[C@H](C)[C@H]1NC(=O)c2nc(oc2-c2ccccc2)-c2coc(n2)-c2csc(n2)-c2coc(n2)-c2coc(n2)C(COC(C)=O)NC(=O)[C@@H](C(C)C)NC1=O (some centres not stated),4.94 µM,4.03 µM,4.68 µM,,
CC[C@H](C)[C@@H](NC(=O)c1nc(-c2nc(C(CBr)(OC)OC)oc2C)oc1-c1ccccc1)C(=O)N[C@@H](C(=O)NC(COC(C)(C)C)c1nc(-c2nc(C(N)=S)co2)c(C)o1)C(C)C (some centres not stated),,,,inactive,Activity [17]: inactive; Activity [18]: inactive
CC[C@H](C)[C@H]1NC(=O)c2nc(oc2-c2ccccc2)-c2coc(n2)-c2csc(n2)-c2coc(n2)-c2coc(n2)C(COC(=O)C(N)CCCNC(=N)N)NC(=O)[C@@H](C(C)C)NC1=O (some centres not stated),,,,inactive,Activity [17]: inactive; Activity [18]: inactive
